High-throughput results: PubChem, several laboratories
CHOP inhibitor – inhibitors of CHOP induction in ER stress response; CHO-K1 CHOP-promoter luciferase, tunicamycin-induced, 15-18 h; inhibition, % at 10 µM; 220,000 tested, 3.8% active;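 active = compounds that reduced the stress-induced luciferase reporter signal by more than about 70% of percent inhibition, limit read from the data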;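 note: 0% = tunicamycin plus vehicle and 100% = wells without tunicamycin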
EBV gp42 block – inhibitors of Epstein-Barr virus glycoprotein 42. Fluorescence polarization binding assay, mP read-out. 220,000 tested, 0.42% active. Q1HVG2. inhibition, % (tested at 21.74 µM); in the data active = inhibition above about 50%
Target sequence (Q1HVG2 whole entry, looked up): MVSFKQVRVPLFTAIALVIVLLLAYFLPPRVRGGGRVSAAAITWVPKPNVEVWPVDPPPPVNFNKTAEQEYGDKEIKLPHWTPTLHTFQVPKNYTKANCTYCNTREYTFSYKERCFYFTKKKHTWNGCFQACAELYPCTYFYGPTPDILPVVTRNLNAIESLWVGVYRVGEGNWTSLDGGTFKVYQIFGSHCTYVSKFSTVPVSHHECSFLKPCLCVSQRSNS
WT yeast gro inh – growth inhibition of WT yeast, mitochondrial fusion screen; mitochondrial fusion phenotypic screen, WT strain; inhibition, % at 10 µM; 190,000 tested, 2.1% active; AID 1362; in the data active = inhibition above about 58%; tested in S. cerevisiae
NR3A LBD binder – NR3A (human) ligand-binding domain modulation; AID 1259313; 340,000 tested, 2.5% active; NR3A LBD differential scanning fluorimetry, Tm shift; 0% = protein alone, 100% = glycine-bound protein; Tm shift relative to glycine control, % at 25 µM;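 active = melting temperature shift of at least 10% of the positive control shift, at one fixed dose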
MPTP block – blocks calcium-induced mitochondrial swelling; isolated mouse mitochondria, Ca2+ swelling absorbance, 30 min; inhibition, % at 10 µM; 360,000 tested, 1.4% active;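 active = inhibition of 50% or more, scaled per plate between neutral and stimulator controls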;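 note: 0% = DMSO wells given calcium and 100% = 1 mM EGTA wells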
Tb MetRS inh – blocks T. brucei methionyl-tRNA synthetase activity; inhibition, % at 11.9 µM; 360,000 tested, 0.4% active; purified T. brucei MetRS, ATP depletion, Kinase-Glo luminescence;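 active = inhibition above a per-plate cutoff of the control wells' mean inhibition plus 3 SD, cut at about 5.5% in these data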;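 note: 0% = DMSO wells median and 100% = median of wells with control inhibitor compound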
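Dosing: 11.9 µM single point; system: parasite MetRS enzyme; technique: luminescence of leftover ATP; times: 15 min enzyme-compound preincubation, 2 h reaction, 10 min detection, 25 °C; replicates: each compound tested once; read-out basis: percent inhibition relative to median high and low control wells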
Rh123 counter – mitochondrial membrane potential, counter-screen; 5,000 tested, 78% active; isolated mitochondria, Rhodamine 123 fluorescence; inhibition, % at 10 µM; shares compounds with MPTP block; AID 624504; in the data active = inhibition above about 22%;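 note: 0% = DMSO vehicle and 100% = positive control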
MPTP swell DR – MPTP inhibition, dose response swelling confirmation | shares compounds with MPTP block | isolated mitochondria swelling, absorbance | IC50, µM | 780 tested, 58% active; in the data active = IC50 below about 20 µM
MPTP counter DR – MPTP inhibitor counter-screen activity, dose response. IC50, µM. 780 tested, 49% active. isolated mitochondria counterscreen, fluorescence read-out. shares compounds with MPTP block; in the data active = IC50 below about 80 µM
* hit, by the source's call; i = inactive; · = not tested or not shown. The list is not random: actives were taken first. Their share in the collection is about 6.4%.

SMILES | CHOP inhibitor | EBV gp42 block | WT yeast gro inh | NR3A LBD binder | MPTP block | Tb MetRS inh | Rh123 counter | others
O=C(Nc1ccc([N+](=O)[O-])cc1)C1CC1(c1ccccc1)c1ccccc1 (stereo not given) | 50 | 7 | 33 | 6 | 92* | 0 | 87*
Cc1ccc(-c2nnc(Nc3ccc4c(c3)OCO4)c3ccccc23)cc1S(N)(=O)=O | 37 | 16 | 6 | -12 | 56* | 0 | -7 | MPTP swell DR=>100;MPTP counter DR=>80
Cc1ccc(NC(=S)Nc2cccnc2)c(S(=O)(=O)N2CCCCC2)c1 | 46 | -3 | -7 | -2 | 38 | 0 | ·
O=C(O)CSCC(=O)N1CCCN(c2nc3ccc(Cl)cc3s2)CC1 | 9 | -12 | · | -1 | 0 | 0 | ·
COc1ccc(Cc2nnc(Nc3ccc(Cl)cc3)[nH]c2=O)cc1 | 66 | -21 | · | -1 | 84* | 4 | 67*
COc1ccccc1C1CC(=O)NC(SCC(=O)Nc2ccccc2)=C1C#N (stereo not given) | 16 | 10 | 6 | -4 | 0 | 1 | ·
O=C(O)CCC(=O)Nc1ccc(-c2nc3ccc(C(=O)c4ccccc4)cc3[nH]2)cc1 | · | · | · | -1 | 1 | 0 | ·
COc1ccccc1-c1nn2c(C3COc4ccccc4O3)nnc2s1 (stereo not given) | 6 | -27 | 9 | -8 | 3 | 0 | ·
O=[N+]([O-])c1ccc2nc(SCc3ccccc3Cl)sc2c1 | 51 | -10 | -8 | -1 | 98* | 0 | 68*
O=C(NNC(=O)c1csc(N2CCOCC2)n1)c1ccc(Cl)nc1 | · | · | · | 1 | 0 | 0 | ·
C/C(=N\NC(N)=O)c1cccc(Cl)c1 | 14 | -19 | -6 | -6 | 0 | 0 | ·
Cc1ccc(C2=C(O)C(=O)C(c3ccc(C)cc3)=C(O)C2=O)cc1 | · | · | · | -5 | 56* | 0 | -44 | MPTP swell DR=14*;MPTP counter DR=<2.5*
Cc1ccc(NC(=O)COc2ccccc2CNC(C)(C)CC(C)(C)C)cc1 | 74* | 0 | 35 | -1 | 50* | -1 | 34*
CCOC(=O)c1cnn(-c2cc(Oc3cccc(C)c3)ncn2)c1N | 59 | -10 | 19 | 0 | -6 | 0 | ·
O=C(Nc1ccc2c(c1)OCO2)c1cc(-c2cccc(O)c2)on1 | · | · | · | 3 | 0 | 0 | ·
COc1ccc(CC(NC(C)=O)C(=O)N2CCN(C(=O)Nc3ccc(Cl)cc3)CC2)cc1OC (stereo not given) | -9 | -11 | -2 | 4 | 55* | 0 | 73*
COc1ccc(Cl)cc1C(=O)Nc1ccc(NC(C)=O)cc1 | -3 | 4 | 7 | -13 | 0 | 0 | ·
O=C(CC1CCCC1)NCCS(=O)(=O)N1CCN(c2ccccc2F)CC1 | · | · | · | 0 | -1 | 0 | ·
Cn1cc(-c2ccno2)c(C(=O)O)n1 | 4 | -7 | 8 | -1 | -1 | 0 | ·
O=S(=O)(c1cc(F)ccc1F)N1CCN(c2ncnc3ccccc23)CC1 | · | · | · | 4 | 95* | 0 | 92*
O=C(Nc1ccc(Cl)cc1)NC1CCCCC1Cc1ccco1 (stereo not given) | 45 | 10 | 75* | 5 | 105* | 0 | 83*
Cc1ccc(NC(=O)C2CCN(S(=O)(=O)c3ccc4c(c3)NC(=O)C(C)S4)CC2)cc1Cl (stereo not given) | · | · | · | 10* | 96* | 0 | 97*
CSc1[nH]c(=O)c(C(=O)O)cc1C#N | 13 | -4 | 11 | 1 | -1 | 0 | ·
COc1ccc(C(=O)Nc2nnc(SCC(=O)NC3CCCC3)s2)c(OC)c1 | · | · | · | -2 | 3 | 0 | ·
CCc1ccc(OCC(O)CN2CCC(CN3C(=O)c4cccc5cccc(c45)C3=O)CC2)cc1 (stereo not given) | 94* | 13 | 81 | -11 | 84* | 1 | 0 | MPTP swell DR=4.9*;MPTP counter DR=20*
SMILES | CHOP inhibitor | EBV gp42 block | WT yeast gro inh | NR3A LBD binder | MPTP block | Tb MetRS inh | Rh123 counter | others
O=C(Nc1ccc(Cl)cc1)Nc1nc(-c2ccccc2)cs1 | -43 | -6 | 8 | 11* | 94* | 0 | 92*
Cc1cc(Cl)c(S(=O)(=O)Nc2ccc3c(c2)OCO3)cc1OCC(N)=O | -8 | -3 | -2 | 4 | 1 | 0 | ·
CCn1cc(C(=O)OCC(=O)c2ccccc2)c(=O)c2ccc(C)nc21 | 1 | 15 | -7 | 1 | -1 | -1 | ·
O=C(Nc1cccc(Cl)c1)c1ccc(F)c(S(=O)(=O)NCc2ccc3c(c2)OCO3)c1 | -11 | -3 | 45 | 13* | 51* | 1 | 66*
O=C(Nc1cccc(Cl)c1)N(CCN1CCOCC1)Cc1ccccc1F | 29 | -17 | 7 | 1 | 79* | -2 | 77*
Cc1nc(Nc2ccc(S(=O)(=O)N3CCCCC3C)cc2)c2nnn(Cc3ccccc3)c2n1 (stereo not given) | 74* | -3 | -5 | -2 | 68* | 0 | 14 | MPTP swell DR=i;MPTP counter DR=>80
CN1CCN(CC(=O)N2c3ccccc3C(C)(c3ccc(Cl)cc3)CC2(C)C)CC1 (stereo not given) | 32 | 1 | 19 | 7 | 75* | -1 | -3 | MPTP swell DR=19*;MPTP counter DR=>80
Cn1c(SCC(=O)N2CCN(c3cccc(Cl)c3)CC2)nnc1-c1ccncc1 | -20 | -18 | -8 | -2 | 2 | -1 | ·
Cc1nc(N2CCC(C)CC2)c2oc3ccccc3c2n1 | 61 | -8 | 9 | 1 | 21 | 0 | ·
Cc1oc(C(C)(C)C)cc1C(=O)NCc1ccc2c(c1)OCO2 | -4 | -9 | · | 1 | 63* | 0 | 28*
C=CCc1cc(/C=N\NC(=O)CSc2nnc(CCCc3ccc(OC)c(C)c3)o2)cc(OC)c1O | 59 | -34 | 8 | -7 | 0 | -2 | ·
CCOc1ccccc1C(=O)N/N=C/c1c[nH]c2ccccc12 | 12 | -10 | 2 | 4 | -1 | 0 | ·
CC1CCN(CCC(=O)Nc2ccc(Br)cc2)CC1 | · | · | · | 0 | 1 | -1 | ·
CC(C)C1O/C(=N/C(=O)Nc2ccc(Cl)c(Cl)c2)NC1=O (stereo not given) | 61 | -17 | 76 | -6 | 93* | -1 | 92*
COc1ccc(NS(=O)(=O)c2cccc(NC(=O)c3ccc(S(=O)(=O)N4CCCCCC4)cc3)c2)cc1 | 75* | -13 | 13 | 5 | 84* | 0 | 86*
COCCCN(C(=S)Nc1cc(Cl)cc(Cl)c1)C(C)c1ccncc1 (stereo not given) | 54 | -2 | 21 | -6 | 93* | 1 | 99*
CCc1ccc(-c2cc3c(=O)n(CC(=O)NCCCN4CCC(Cc5ccccc5)CC4)nc(C)n3n2)cc1 | · | · | · | 2 | 98* | 0 | -3 | MPTP swell DR=3*;MPTP counter DR=>80
COc1ccc2nc(SCC(=O)NCCc3ccccc3)[nH]c2c1 | 16 | -16 | · | 1 | 1 | 0 | ·
Nc1nc(Cl)cc(N2CCC(c3cc(-c4ccc(Cl)cc4Cl)n[nH]3)CC2)n1 | 89* | -25 | 64 | 13* | 64* | 21* | 63*
Cc1cc(C)cc(NC(=O)/C=C/c2ccc([N+](=O)[O-])s2)c1 | -21 | -8 | 11 | -7 | 1 | -1 | ·
